Experimental data published in ChEMBL document CHEMBL1140896, “Morpholino, piperidino, and pyrrolidino derivatives of pyrimidine nucleosides as inhibitors of ribonuclease A: synthesis, biochemical, and crystallographic evaluation” (J Med Chem, 2009).
Activity calls are given as the source filed them. No cut-off for these calls is given here.

Tests used:
Ribonuclease pancreatic = target: T1, Ribonuclease pancreatic (Bos taurus, UniProt P61823); assay: Inhibition of bovine pancreatic RNase A by spectrophotometric method
T1 sequence (P61823 whole entry): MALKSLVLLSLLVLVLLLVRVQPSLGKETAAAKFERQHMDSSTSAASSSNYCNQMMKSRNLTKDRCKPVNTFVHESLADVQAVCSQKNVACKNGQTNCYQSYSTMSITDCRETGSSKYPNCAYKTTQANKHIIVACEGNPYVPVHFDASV
How it was run: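 Bovine pancreatic RNase A; spectrophotometric initial-velocity assay with 2′,3′-cCMP substrate in 0.1 M Mes-NaOH pH 6.0, 0.1 M NaCl. Ki taken from Dixon plots (1/V vs [I]) by the competitive equation; at least three repeats per set.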

[1] = target: T2, Ribonuclease pancreatic (Bos taurus) (UniProt P61823); assay: Inhibition of bovine pancreatic RNase A assessed as effect on tRNA degradation at 0.14 mM by agarose gel based assay
T2 sequence (whole entry): T1 sequence (P61823 whole entry)
How it was run: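 Comparative gel: RNase A (stock 6.29 µM; 1.26 µM in figure) preincubated 3 h with compound (0.14 mM). Aliquots then mixed with yeast tRNA (5 mg/mL stock) for 30 min, run on 1.1% agarose gel, and residual tRNA viewed by ethidium bromide under UV.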

[2] = target: T2, Ribonuclease pancreatic (Bos taurus); assay: Inhibition of bovine pancreatic RNase A assessed as effect on tRNA degradation by agarose gel based assay
How it was run: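 Qualitative gel: RNase A (stock 6.87 µM; 1.37 µM in figure) preincubated 3 h with compound at three levels (0.10–0.31 or 0.13–0.40 mM). Aliquots then mixed with yeast tRNA (5 mg/mL stock) for 30 min, run on 1.1% agarose gel, and residual tRNA stained with ethidium bromide under UV.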

[3] = target: T2, Ribonuclease pancreatic (Bos taurus); assay: Inhibition of bovine pancreatic RNase A ribonucleolytic activity assessed as reduction of tRNA degradation at 0.32 mM by precipitation assay relative to control; design: scale not given: the % may be the effect or the level left
How it was run: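 Bond precipitation assay: RNase A (1.10 µM) preincubated with compound (0.32 mM) 2 h at 37 °C. Then tRNA added in Tris-HCl pH 7.5 with 5 mM EDTA and 0.5 mg/mL HSA, 30 min at 25 °C. Quenched with ice-cold perchloric acid/uranyl acetate, 30 min on ice, centrifuged; supernatant A260 compared with control.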

SMILES	Ki (Ribonuclease pancreatic)	Activity [1]	Activity [2]	Activity [3]
O=c1ccn([C@@H]2O[C@H](CN3CCCCC3)[C@@H](O)[C@H]2O)c(=O)[nH]1		Active	Active	12%
CCOC(=O)C1CCN(C[C@H]2O[C@@H](n3ccc(=O)[nH]c3=O)[C@H](O)[C@@H]2O)CC1	77 µM		Active	30%
Cc1cn([C@H]2C[C@H](O)[C@@H](CN3CCCC3)O2)c(=O)[nH]c1=O		Active	Active	5%
Cc1cn([C@H]2C[C@H](O)[C@@H](COP(=O)(O)OP(=O)(O)O[C@H]3[C@@H](O)[C@H](n4cnc5c(N)ncnc54)O[C@@H]3CO)O2)c(=O)[nH]c1=O	0.041 µM			
O=c1ccn([C@@H]2O[C@H](CN3CCOCC3)[C@@H](O)[C@H]2O)c(=O)[nH]1		Active	Active	12%
O=c1ccn([C@@H]2O[C@H](CN3CCCC3)[C@@H](O)[C@H]2O)c(=O)[nH]1		Active	Active	12%
Cc1cn([C@H]2C[C@H](O)[C@@H](CN3CCCCC3)O2)c(=O)[nH]c1=O		Active	Active	5%

Further lines, results first:

Ki (Ribonuclease pancreatic)	Activity [1]	Activity [2]	Activity [3]	SMILES
103 µM				Nc1ccn([C@@H]2O[C@H](CO)[C@@H](OP(=O)(O)O)[C@H]2O)c(=O)n1
7.1 µM				O=c1ccn([C@@H]2O[C@H](CO)[C@@H](O)[C@H]2OP(=O)(O)O)c(=O)[nH]1
6 µM				O=c1ccn([C@@H]2O[C@H](CO)[C@@H](OP(=O)(O)O)[C@@H]2O)c(=O)[nH]1
82 µM				O=c1ccn([C@@H]2O[C@H](CO)[C@@H](OP(=O)(O)O)[C@H]2O)c(=O)[nH]1
